High-throughput results (PubChem BioAssay)
MrgX1 ag – human MrgX1 receptor agonism, primary screen | 0.44% of 310,000 active | Q96LB2 | AID 588627 | B-score at 10 µM | MrgX1-HEK293 cells, Fluo-4 calcium fluorescence, agonist mode; active compounds read high;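 active means calcium response B-score plate-corrected fluorescence ratio at least 3 library SD, with starting fluorescence B-score inside 5 SD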
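Material: MrgX1-expressing HEK293 cells / Dosing: compound as first of three additions / Incubation: overnight seeding, then 1 h dark dye loading / Signal: Fluo-4 NW calcium fluorescence / Evaluation: B-scored fluorescence response ratio / Benchmarks: positive and negative control wells on each plate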
Kir21 block – inhibitors of mouse Kir2.1 inward-rectifier potassium channel; B-score at 10 µM; 0.85% of 310,000 active; HEK293-Kir2.1, FluxOR thallium flux fluorescence; active compounds read low;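 active means fluorescence ratio B-score at or below minus 3 SD of library scores, with starting-brightness B-score within 2 SD, cut at about -4.2 in these data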;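 further: channel flux triggered by added potassium and thallium sulfate stimulus; B-score of peak minus minimum fluorescence over baseline after thallium stimulus; more negative B-score means stronger Kir2.1 block with less thallium influx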
Target sequence (P35561 whole entry, looked up): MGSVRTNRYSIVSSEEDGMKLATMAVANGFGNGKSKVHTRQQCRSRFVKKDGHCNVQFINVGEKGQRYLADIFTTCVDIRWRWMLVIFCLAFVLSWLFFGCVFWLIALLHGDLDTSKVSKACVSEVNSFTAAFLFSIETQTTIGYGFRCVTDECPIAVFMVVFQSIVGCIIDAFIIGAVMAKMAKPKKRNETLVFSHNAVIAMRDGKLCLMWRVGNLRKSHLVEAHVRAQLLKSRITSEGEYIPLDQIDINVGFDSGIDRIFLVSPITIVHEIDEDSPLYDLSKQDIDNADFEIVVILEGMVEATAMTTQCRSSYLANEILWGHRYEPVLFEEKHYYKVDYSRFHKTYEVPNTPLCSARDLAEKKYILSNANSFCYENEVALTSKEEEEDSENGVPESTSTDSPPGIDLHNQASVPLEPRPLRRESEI
RGS4 block – human RGS4 inhibition; P49798; HEK293 M3R/RGS4 inducible, Fluo-4 calcium flux; active compounds read high; triggered by carbachol at its EC20; B-score at 10 µM; 0.45% of 310,000 active; AID 463165;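 active means B-score, a plate-corrected calcium signal, over three deviations above library mean, with baseline fluorescence within five deviations of library mean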;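 further: RGS4 expression induced by doxycycline in cells with stable M3 receptor; B-score is computed from the integrated fluorescence ratio over baseline after carbachol; higher B-score means a larger calcium signal and so more RGS4 inhibition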
MrgX1 PAM – human MrgX1 positive allosteric modulation, primary screen | AID 588675 | MrgX1-HEK293, Fluo-4 calcium flux, FDSS; active compounds read high | Q96LB2 | B-score at 10 µM | 0.63% of 310,000 active;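 active means plate-corrected calcium response at least 3 library SD above typical, normal starting fluorescence, not activating the receptor alone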;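 further: compound read alongside a low EC10 to EC30 dose of BAM8-22 agonist; peak minus trough fluorescence over baseline measured at the second addition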
RGS4 act – RGS4 potentiation or activation; HEK293 M3R/inducible RGS4, carbachol calcium flux Fluo4; active compounds read low; B-score at 10 µM; 0.92% of 310,000 active;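 active means B-score of the integrated calcium signal more than 4 SD below the library mean, with starting fluorescence not abnormally high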;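 further: negative B-score means reduced calcium response which marks RGS4 activation or potentiation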
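test system = M3R-expressing HEK293 line, RGS4 induced by doxycycline | probe or stimulus = carbachol at ECmax as muscarinic agonist stimulus | timing = dye loading 30 min 37 °C, buffer rest 30 min RT | signal = calcium dye Fluo4 fluorescence | evaluation = B score from integrated fluorescence ratio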
MrgX1 antag – antagonists of human MrgX1 receptor; MRGX1-HEK293 calcium flux, Fluo-4, BAM8-22 antagonism; active compounds read low; B-score at 10 µM; 1.3% of 310,000 active; AID 588676;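 active means calcium-response B-score plate-corrected more than 3 library SD below zero, starting fluorescence within 5 deviations, no agonist response on first addition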;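 further: peak minus trough fluorescence over baseline after final BAM8-22 challenge near maximal dose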
RGS4 block valid – validation of RGS4 inhibitors; shares compounds with RGS4 block; HEK293 M3R/RGS4, carbachol calcium Fluo-4 fluorescence; carbachol added at its EC20; 0 = buffer wells, 100 = carbachol control; calcium response, % at 10 µM; 65% of 1,700 active;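 active means duplicate-averaged calcium response above the buffer-only control mean plus 5 SD of those controls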;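 further: integrated fluorescence ratio F max minus min over baseline F0; higher response in RGS4-induced cells means RGS4 inhibition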
RGS4 uninduced – counter-screen for RGS4 inhibitors: effect in non-induced cells; shares compounds with RGS4 block; HEK293 M3R non-induced, carbachol calcium Fluo-4; submaximal (EC20) carbachol stimulus; buffer wells 0%, carbachol control wells 100%; activity (percent), % at 10 µM; 20% of 1,900 active; AID 493000; call rule not given here;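 further: RGS4 induction absent so cells express M3R without RGS4; higher means more calcium signal and flags a non-specific hit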
RGS4 inh ctr2 – signal in non-induced cells without carbachol, RGS4 inhibitor counter-screen. HEK293 M3R/RGS4 non-induced, Fluo-4 calcium, no carbachol; normalised: buffer wells 0%, carbachol wells 100%. 22% of 1,900 active. shares compounds with RGS4 block. AID 493001. calcium response (agonist-mode artifact), % at 10 µM;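 active means duplicate-averaged calcium rise in uninduced cells above buffer wells' mean plus 5 SD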
Large screens that a line does not name were inactive (follow-up assays come after a bar, where shown). Only some compounds are listed: those with a hit (about 4.1% of all), similar ones and a draw of the others.

CCOC(=O)c1c(C)oc2cc(Br)c(OC(=O)N3CCOCC3)cc12	none
CCCN1C(=O)/C(=C/c2nc3ccccc3c(=O)[nH]2)c2ccccc21	RGS4 block 11 | RGS4 block valid 8.5% | RGS4 uninduced inactive | RGS4 inh ctr2 inactive
CC(=O)OCC(=O)[C@@]1(OC(C)=O)[C@@H](C)C[C@H]2[C@@H]3C[C@H](F)C4=CC(=O)C=C[C@]4(C)[C@@]3(F)[C@@H](O)C[C@@]21C	none
COc1ccc(-c2cc(C(=O)NCc3ccco3)c3ccccc3n2)cc1	none
Cc1ccc(CN2CCSc3ccc(C(=O)NC4CCN(Cc5ccccc5)CC4)cc32)cc1	none
CCOc1ccc(/C=C2\SC(=S)N(NS(=O)(=O)c3ccccc3)C2=O)cc1OC	none
COc1cccc(-n2c(=O)c3sccc3n(CC(=O)NC3CCCCC3)c2=O)c1	none
O=C(OCn1ncc(Br)c(Br)c1=O)c1ccc(F)cc1	RGS4 block 13.5 | RGS4 block valid 23.5% | RGS4 uninduced inactive | RGS4 inh ctr2 inactive
CN(C)/N=C/C=C1\CCC/C(=C\c2ccc(F)c(F)c2)C1=O	RGS4 block 23 | RGS4 block valid 8.5% | RGS4 uninduced inactive | RGS4 inh ctr2 inactive
CC(=O)/C=C/c1ccc2ccccc2n1	Kir21 block -4.79, RGS4 block 24.7 | RGS4 block valid 49.5% | RGS4 uninduced inactive | RGS4 inh ctr2 inactive
Cc1cc(N(CCO)CCO)ccc1N=Nc1cc(F)ccc1F	RGS4 block 7.3 | RGS4 block valid 17.5% | RGS4 uninduced 41.0% | RGS4 inh ctr2 inactive
Cc1cc(N=Cc2c(O)ccc3cc(Br)ccc23)no1	RGS4 block 9.93 | RGS4 block valid inactive | RGS4 uninduced inactive | RGS4 inh ctr2 23.5%
O=C(Cn1cc2c(n1)CCCCC2)NC1CCCCCC1	none
O=C(NCc1ccco1)c1cccc(S(=O)(=O)N2CCCC2)c1	none (no result: MrgX1 ag, MrgX1 PAM, MrgX1 antag)
COc1ccc(C(=O)N2CCCC(c3ccccc3)=N2)cc1	none
COC(=O)c1ccc(OC(=O)c2ccco2)cc1	none
S=C(c1ccc(Br)cc1)N1CCCC1	none
O=C(N/N=C/c1cn(-c2ccccc2)nc1-c1cccnc1)c1ccc(F)cc1	none
Brc1cccc(CNCc2cccs2)c1	none
Cn1c(=O)c2ccccc2n(Cc2ccccc2Cl)c1=O	none
CC(C)C1CC(CCNCc2ccc(N(C)C)cc2)(c2ccccc2)CCO1 (centres undefined)	none
CCOc1ccccc1N1CCN(Cc2cn[nH]c2-c2ccc(F)cc2)CC1	RGS4 block 6.78 | RGS4 block valid 43.5% | RGS4 uninduced 44.0% | RGS4 inh ctr2 inactive
Cc1cccc(NC(=O)CNCC(=O)Nc2cccc(C)c2C)c1C	none
Cc1noc(NS(=O)(=O)c2ccc(N/C=C\C(=O)c3ccc(Br)cc3)cc2)c1C	RGS4 block 6.7 | RGS4 block valid 14.0% | RGS4 uninduced inactive | RGS4 inh ctr2 inactive
COC(=O)C1=C(C)N(C2CCCCC2)C(=O)/C1=C\c1cccs1	RGS4 block 5.71 | RGS4 block valid 10.5% | RGS4 uninduced inactive | RGS4 inh ctr2 inactive
CCC1(C)Cc2ccccc2-c2nc(NCCCO)[nH]c(=O)c21 (centres undefined)	none | RGS4 uninduced 39% | RGS4 inh ctr2 inactive
Cc1nc(-c2ccccc2Cl)sc1C(=O)/C=C/N(C)C	none
CCCN1C(=O)/C(=C/c2nc3ccccc3c(=O)[nH]2)c2cc(C)ccc21	RGS4 block 9.49 | RGS4 block valid 26.5% | RGS4 uninduced 57.5% | RGS4 inh ctr2 inactive
